Source: ChEMBL document CHEMBL3259693, “Multitarget drug discovery for tuberculosis and other infectious diseases” (J Med Chem, 2014)
In brackets after ≈: the same amount, converted by molar mass. Activity calls are given as the source filed them. No cut-off for these calls is given here.

Tests used:
[1] = test system: Mycobacterium tuberculosis; experiment: Antimicrobial activity against Mycobacterium tuberculosis after 7 to 21 days by microdilution method; assay type: functional
[2] = test system: Mycolicibacterium smegmatis; experiment: Antimicrobial activity against Mycobacterium smegmatis after 10 hrs; assay type: functional
[3] = test system: Mycobacterium tuberculosis; experiment: microbe, parasite or virus in culture; assay type: functional; conditions: ATCC 27294
[4] = test system: Mycolicibacterium smegmatis; experiment: microbe, parasite or virus in culture; assay type: functional; conditions: ATCC 700084
Bacillus subtilis = experiment: Antimicrobial activity against Bacillus subtilis subsp. subtilis ATCC 6051 after 12 to 16 hrs by microbroth dilution method; assay type: functional, organism-based
Staphylococcus aureus = experiment: Antimicrobial activity against methicillin-resistant Staphylococcus aureus USA300; assay type: functional
Escherichia coli [5] = experiment: microbe, parasite or virus in culture; assay type: functional, organism-based; conditions: ATCC 29425, 3 h
Saccharomyces cerevisiae = experiment: Antimicrobial activity against Saccharomyces cerevisiae ATCC 208352 after 48 hrs by microbroth dilution method; assay type: functional, organism-based; conditions: ATCC 208352, 48 h
Candida albicans = experiment: Antimicrobial activity against Candida albicans CAI-4; assay type: functional, organism-based
Plasmodium falciparum = experiment: Antimicrobial activity against Plasmodium falciparum 3D7 by intraerythrocytic assay; assay type: functional, organism-based
MCF7 = experiment: Cytotoxicity against human MCF7 cells assessed as growth inhibition by MTT assay; assay type: cell-based
[6] = Therapeutic index, ratio of IC50 for human MCF7 cells to IC50 for Plasmodium falciparum 3D7; assay type: cell-based; conditions: MCF7 cells versus Plasmodium falciparum 3D7, read-out: Ratio IC50
Escherichia coli [7] = experiment: Ratio of IC50 for Escherichia coli ATCC 29425 in presence of 10% fetal bovine serum to IC50 for Escherichia coli ATCC 29425; assay type: functional
Procedure, shortened: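 E. coli broth microdilution in LB. Culture was grown to OD600 ~0.4, diluted 500-fold, and exposed to compound from 0.3 mM, 2× serially diluted to 292 nM. Plates ran 3 h at 37 °C with or without 10% FBS. Viability was read by MTT at 570 nm, and IC50 was obtained by non-linear regression.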

[8] = target: T1, 4,4'-diapophytoene synthase (Staphylococcus aureus, UniProt A9JQL9); experiment: Inhibition of Staphylococcus aureus CrtM
T1 sequence (A9JQL9 whole entry): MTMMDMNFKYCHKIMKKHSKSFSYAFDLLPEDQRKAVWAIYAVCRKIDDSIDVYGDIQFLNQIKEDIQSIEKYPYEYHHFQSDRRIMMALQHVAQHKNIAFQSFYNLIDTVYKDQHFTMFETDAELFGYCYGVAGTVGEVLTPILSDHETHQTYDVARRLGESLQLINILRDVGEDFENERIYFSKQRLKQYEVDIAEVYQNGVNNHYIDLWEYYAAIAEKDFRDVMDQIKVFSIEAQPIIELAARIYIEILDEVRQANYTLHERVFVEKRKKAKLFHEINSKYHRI

Squalene synthase = target: T2, Squalene synthase (Homo sapiens, UniProt P37268); experiment: Inhibition of human SQS
T2 sequence (P37268 whole entry): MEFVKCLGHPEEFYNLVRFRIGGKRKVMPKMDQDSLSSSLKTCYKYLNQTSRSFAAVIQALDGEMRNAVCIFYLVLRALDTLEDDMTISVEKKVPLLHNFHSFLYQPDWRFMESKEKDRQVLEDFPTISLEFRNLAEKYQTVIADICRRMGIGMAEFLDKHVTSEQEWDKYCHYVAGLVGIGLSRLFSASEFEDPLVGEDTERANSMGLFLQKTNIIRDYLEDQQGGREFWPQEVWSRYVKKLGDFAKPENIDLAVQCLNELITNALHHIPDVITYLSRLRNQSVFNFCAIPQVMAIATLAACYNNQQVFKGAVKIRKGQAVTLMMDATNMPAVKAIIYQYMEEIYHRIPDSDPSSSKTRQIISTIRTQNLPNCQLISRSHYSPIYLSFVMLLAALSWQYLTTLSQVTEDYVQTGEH

[9] = Inhibition of Mycobacterium smegmatis MenA; parameters: species or system Mycolicibacterium smegmatis
[10] = Inhibition of Mycobacterium smegmatis MenG using radiolabeled S-adenosylmethionine as substrate after 1 hr by liquid scintillation counting analysis; parameters: species or system Mycolicibacterium smegmatis
[11] = test system: Mycolicibacterium smegmatis; experiment: Inhibition of respiration in Mycobacterium smegmatis after 5 mins by methylene blue reduction assay in presence of NADH; assay type: functional, organism-based
[12] = test system: Mycolicibacterium smegmatis; experiment: Disruption of membrane potential in Mycobacterium smegmatis by DisC3(5) probe-based fluorescence spectrophotometry; assay type: functional, organism-based
[13] = Inhibition of Escherichia coli N-terminal strep-tagged MenA expressed in Escherichia coli C43 (DE3) assessed as demethylmenaquinone-3 formation after 30 mins by HPLC analysis
Escherichia coli [14] = experiment: Induction of collapse in deltapH in Escherichia coli inverted membrane vesicles by 31P NMR spectroscopy; assay type: functional, organism-based
[15] = Therapeutic index, ratio of IC50 for human MCF7 cells to MIC for Mycobacterium tuberculosis ATCC 27294; assay type: cell-based; conditions: MCF7 cells versus Mycobacterium tuberculosis ATCC 27294, read-out: TI
[16] = test system: Mycolicibacterium smegmatis; conditions: at 40 to 120 µM
[17] = test system: Mycolicibacterium smegmatis; experiment: Induction of collapse in deltapH in Mycobacterium smegmatis inverted membrane vesicles at 30 to 150 uM by 31P NMR spectroscopy; assay type: functional
[18] = Inhibition of Mycobacterium tuberculosis MenA
[19] = test system: Mycobacterium tuberculosis; experiment: Antimicrobial activity against Mycobacterium tuberculosis H37Rv; assay type: functional
[20] = Inhibition of Mycobacterium tuberculosis cis-farnesyl diphosphate synthase
[21] = Inhibition of Mycobacterium tuberculosis cis-decaprenyl diphosphate synthase
[22] = Inhibition of Plasmodium vivax geranylgeranyl diphosphate synthase
[23] = Inhibition of Staphylococcus aureus undecaprenyl diphosphate synthase
[24] = Inhibition of Escherichia coli undecaprenyl diphosphate synthase
[25] = Inhibition of Staphylococcus aureus farnesyl diphosphate synthase
[26] = target: T3, Geranylgeranyl pyrophosphate synthase (Homo sapiens, UniProt O95749); experiment: Inhibition of human geranylgeranyl diphosphate synthase
T3 sequence (O95749 whole entry): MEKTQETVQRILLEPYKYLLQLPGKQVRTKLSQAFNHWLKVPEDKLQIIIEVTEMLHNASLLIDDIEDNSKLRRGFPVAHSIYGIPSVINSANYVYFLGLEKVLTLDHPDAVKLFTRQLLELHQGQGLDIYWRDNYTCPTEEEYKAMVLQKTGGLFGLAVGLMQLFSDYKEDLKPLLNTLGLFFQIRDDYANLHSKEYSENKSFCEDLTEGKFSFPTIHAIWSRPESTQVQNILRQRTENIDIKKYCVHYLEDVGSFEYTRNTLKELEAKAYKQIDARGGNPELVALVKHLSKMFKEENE

[27] = test system: Mycobacterium tuberculosis; experiment: Antimicrobial activity against Mycobacterium tuberculosis H37Rv incubated for 7 days measured after 28 days by resazurin microplate reduction assay; assay type: functional
Procedure, shortened: (§1)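 Resazurin microplate reduction assay (REMA) on actively growing M. tuberculosis H37Rv. Drug tested from 10 ng/mL to 10 μg/mL. Medium was supplemented with 0, 10, 100 or 1000 μM menaquinone-4 (MK-4) to test quinone rescue. Activity was read as loss of resazurin reduction to fluorescent resorufin, giving an MIC.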

[28] = test system: Mycobacterium tuberculosis; experiment: Antimicrobial activity against nonreplicating streptomycin-starved Mycobacterium tuberculosis 18b at 1 ug/ml incubated for 7 days measured after 28 days by resazurin microplate reduction assay; assay type: functional
[29] = test system: Mycobacterium tuberculosis; experiment: Antimicrobial activity against Mycobacterium tuberculosis H37Rv incubated for 7 days measured after 28 days by resazurin microplate reduction assay in presence of MK-4; assay type: functional; procedure, shortened: as §1
[30] = Inhibition of Mycobacterium smegmatis malate dehydrogenase using malate as substrate by MTT assay; parameters: species or system Mycolicibacterium smegmatis
Procedure, shortened: (§2)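 M. smegmatis membrane preparation with 5 mM KCN. Dehydrogenase activity was followed as MTT reduction at 570 nm after adding substrate: NADH (Complex I plus NDH-2), deamino-NADH (Complex I only), succinate, malate or lactate. IC50 values were derived from these rates.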

[31] = Inhibition of Mycobacterium smegmatis electron transport protein complex 1 using NADH as substrate by MTT assay; parameters: species or system Mycolicibacterium smegmatis; procedure, shortened: as §2
[32] = Inhibition of Mycobacterium smegmatis NADH dehydrogenase using […] by MTT assay; parameters: species or system Mycolicibacterium smegmatis; procedure, shortened: as §2
[33] = Inhibition of Mycobacterium smegmatis electron transport protein complex 1 using deamino-NADH as substrate by MTT assay; parameters: species or system Mycolicibacterium smegmatis; procedure, shortened: as §2
[34] = Inhibition of Mycobacterium smegmatis succinate dehydrogenase using succinate as substrate by MTT assay; parameters: species or system Mycolicibacterium smegmatis; procedure, shortened: as §2
[35] = Inhibition of Mycobacterium smegmatis lactate dehydrogenase using lactate as substrate by MTT assay; parameters: species or system Mycolicibacterium smegmatis; procedure, shortened: as §2

CC[C@@H](CO)NCCN[C@@H](CC)CO [ETHAMBUTOL]
MIC [1]: 9.8 µM (≈ 2 µg/mL) | MIC [2]: 4.9 µM (≈ 1 µg/mL)

CC(C)=CCC/C(C)=C/CNCCOC1C2CC3CC(C2)CC1C3 (configuration not stated)
MIC [3]: 0.06 µM (≈ 0.0199 µg/mL) | MIC [4]: 4.8 µM (≈ 1.59 µg/mL) | IC50 (Bacillus subtilis): 48 µM | MIC (Staphylococcus aureus): 24 µM (≈ 7.96 µg/mL) | IC50 (Escherichia coli [5]): 8.5 µM | IC50 (Saccharomyces cerevisiae): 5.4 µM | IC50 (Candida albicans): 36 µM | IC50 (Plasmodium falciparum): 2.4 µM | IC50 (MCF7): 30 µM | selectivity ratio [6]: 40 | Ratio IC50 (Escherichia coli [7]): 1.6 | IC50 [8]: 100 µM | IC50 (Squalene synthase): 100 µM | IC50 [9]: 4 µM | IC50 [10]: 15 µM | IC50 [11]: 0.5 µM | IC50 [12]: 31 µM | IC50 [13]: 0.4 µM | IC50 (Escherichia coli [14]): 0.8 µM | selectivity ratio [15]: 900 | inhibition [16]: Active

CO[C@@H]1C[C@@H](C[C@H]2CC[C@H](C)[C@H]([C@@H](C)C(=O)O)O2)O[C@]2(O[C@](C)([C@H]3CC[C@@](C)([C@@H]4O[C@@H]([C@H]5O[C@@](O)(CO)[C@H](C)C[C@@H]5C)C[C@@H]4C)O3)C[C@H]2C)[C@@H]1C
Activity [17]: Active

N#CC(C#N)=NNc1cccc(Cl)c1
Activity [17]: Active

CC(C)=CCC/C(C)=C/CNCCO[C@@H]1C[C@@H]2CC[C@@]1(C)C2(C)C
MIC [3]: 0.15 µM (≈ 0.05 µg/mL) | MIC [4]: 4.8 µM (≈ 1.6 µg/mL) | IC50 (Bacillus subtilis): 5.4 µM | MIC (Staphylococcus aureus): 24 µM (≈ 8.01 µg/mL) | IC50 (Escherichia coli [5]): 36 µM | IC50 (Saccharomyces cerevisiae): 2.7 µM | IC50 (Candida albicans): 19 µM | IC50 (MCF7): 3.9 µM | Ratio IC50 (Escherichia coli [7]): 1.6 | IC50 [9]: 8 µM | IC50 [10]: 5.7 µM | IC50 [11]: 0.3 µM | EC50 [12]: 15 µg/mL (≈ 45 µM) | IC50 [12]: 44 µM | IC50 [13]: 3.2 µM | IC50 (Escherichia coli [14]): 0.8 µM | Activity [17]: Active

CC(C)=CCC/C(C)=C/COCCNC1C2CC3CC(C2)CC1C3 (configuration not stated)
MIC [3]: 0.57 µM (≈ 0.189 µg/mL) | MIC [4]: 19 µM (≈ 6.3 µg/mL) | IC50 (Escherichia coli [5]): 13 µM | IC50 (Plasmodium falciparum): 2.8 µM | IC50 (MCF7): 338 µM | IC50 [8]: 100 µM | IC50 (Squalene synthase): 100 µM | IC50 [11]: 36 µM | IC50 [12]: 78 µM | IC50 [13]: 1.8 µM | IC50 (Escherichia coli [14]): 1 µM

CC(C)=CCC/C(C)=C/CNCCNC1C2CC3CC(C2)CC1C3 (configuration not stated) [SQ109]
IC50 [18]: 9 µM | MIC [19]: 0.7 µM (≈ 0.231 µg/mL) | MIC [3]: 0.3 µM (≈ 0.0992 µg/mL) | MIC [4]: 9.4 µM (≈ 3.11 µg/mL) | IC50 (Bacillus subtilis): 23 µM | IC50 (Escherichia coli [5]): 8.5 µM | IC50 (Saccharomyces cerevisiae): 3.3 µM | IC50 (Candida albicans): 10 µM | IC50 (Plasmodium falciparum): 3 µM | IC50 (MCF7): 18 µM | selectivity ratio [6]: 18 | Ratio IC50 (Escherichia coli [7]): 1.6 | IC50 [20]: ≥ 50 µM | IC50 [21]: ≥ 50 µM | IC50 [22]: ≥ 50 µM | IC50 [23]: ≥ 50 µM | IC50 [24]: ≥ 50 µM | IC50 [25]: ≥ 50 µM | IC50 [26]: 4.5 µM | IC50 [8]: 100 µM | IC50 (Squalene synthase): 100 µM | IC50 [9]: 4.8 µM | IC50 [10]: 13 µM | IC50 [11]: 58 µM | EC50 [12]: 20 µg/mL (≈ 60.5 µM) | IC50 [12]: 55 µM | IC50 [13]: 3.3 µM | IC50 (Escherichia coli [14]): 0.8 µM | MIC [27]: 0.15 µg/mL (≈ 0.454 µM) | MIC [28]: 1 µg/mL (≈ 3.03 µM) | MIC [29]: 1 µg/mL | IC50 [30]: 10 µg/mL (≈ 30.3 µM) | selectivity ratio [15]: 120 | IC50 [31]: 30 µg/mL (≈ 90.8 µM) | IC50 [32]: 30 µg/mL (≈ 90.8 µM) | IC50 [33]: 30 µg/mL (≈ 90.8 µM) | IC50 [34]: 30 µg/mL (≈ 90.8 µM) | IC50 [35]: 30 µg/mL (≈ 90.8 µM) | Activity [17]: Active
